Compound activity as filed in PubChem BioAssay.
An excerpt weighted towards active compounds, which were near 1.1% of everything screened.
G6PDH CS: L. mesenteroides G6PDH inhibitors, counter-screen for G6PDH-coupled screening assays, biochemical, Leuconostoc mesenteroides enzyme; Purified L. mesenteroides G6PDH, diaphorase/resazurin coupled fluorescence, 45 min; inhibition, % at 5 µM; hit rate 0.12% among 200,000; AID 1020, 2008; in the data active = inhibition above about 50%
PMI activator: activators of human PMI, primary screen, biochemical, fluorescence intensity, near-Km mannose 6-phosphate; Mannose-6-phosphate isomerase (Homo sapiens), P34949; purified human PMI, coupled resazurin fluorescence, 20 min; active compounds read high; 1 = vehicle control, 0 substrate-free wells; activation factor at 20 µM; hit rate 0.005% among 190,000; AID 1214, 2008;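 active = activation factor of 2 or more at 20 µM, relative to plate controls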
Target sequence (P34949 whole entry, looked up): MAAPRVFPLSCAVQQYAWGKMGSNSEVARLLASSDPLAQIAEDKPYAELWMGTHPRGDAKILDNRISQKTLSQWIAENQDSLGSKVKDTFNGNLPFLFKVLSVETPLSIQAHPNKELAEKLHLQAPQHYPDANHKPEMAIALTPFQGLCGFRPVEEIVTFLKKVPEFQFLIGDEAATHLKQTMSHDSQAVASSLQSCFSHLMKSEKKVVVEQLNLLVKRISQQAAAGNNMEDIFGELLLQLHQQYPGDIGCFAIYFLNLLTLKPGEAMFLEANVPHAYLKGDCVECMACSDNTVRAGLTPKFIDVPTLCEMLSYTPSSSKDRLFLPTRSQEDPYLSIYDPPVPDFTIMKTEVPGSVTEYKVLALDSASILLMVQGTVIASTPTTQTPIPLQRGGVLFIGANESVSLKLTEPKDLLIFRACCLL
Diaph act CS: compounds boosting diaphorase resazurin reduction – biochemical, uHTS, resorufin fluorescence, counter-screen for diaphorase-coupled primary assays, primary screen | hit rate 0.005% among 190,000 | activation factor at 20 µM | Diaphorase/resazurin coupled assay, 16 min; active compounds read high; 1 = vehicle wells, 0 = NADH-free wells | AID 1229, 2008;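 active = diaphorase activity raised at least twofold by the compound at 20 µM; inactive = activation factor below 2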
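Material: purified diaphorase enzyme from Clostridium kluyveri / Medium: HEPES pH 7.4 buffer with MgCl2 and Tween 20 / Schedule: enzyme reaction of 16 min at room temperature / Measured by: resorufin fluorescence, excitation 544 nm, emission 590 nm / Evaluation: rise in resorufin formation, marking diaphorase activation or chemical reduction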
PMI act satM6P: human PMI activators, high substrate, primary screen, biochemical, fluorescence intensity, near-saturating mannose 6-phosphate | Mannose-6-phosphate isomerase (Homo sapiens), P34949 | coupled PMI enzyme assay, resazurin fluorescence, 20 min; active compounds read high; 1 = untreated enzyme, 0 = substrate-free blank | activation factor at 20 µM | hit rate 0.34% among 190,000 | AID 1216, 2008;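 active = activation factor of 2 or more at 20 µM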
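Test system: human phosphomannose isomerase with PGI, G6PDH, diaphorase coupling enzymes / Doses: 20 µM compound, 1% DMSO / Times: enzyme reaction with compound 20 min at room temperature / Measured by: Diaphorase-driven resazurin-to-resorufin fluorescence, excitation 544, emission 590 nm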
Diaph inh CS: diaphorase inhibitors and chemical oxidizers, primary screen, counter-screen for diaphorase-coupled primary assays, biochemical, uHTS, resorufin fluorescence. diaphorase resazurin-to-resorufin fluorescence, NADH, 16 min; bacterial (C. kluyveri) enzyme, not human. inhibition, % at 20 µM. hit rate 0.69% among 190,000;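 active = primary screen inhibition at 20 µM above a set limit, cut at about 50% in these data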;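 note: plate controls were DMSO with full reaction for no effect and wells lacking NADH for full effect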
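System: Diaphorase enzyme from Clostridium kluyveri | Amount: Enzyme working solution with 0.14 U/mL diaphorase | Benchmarks: No-NADH positive control and DMSO neutral control | Signal: Fluorescence of resorufin formed from resazurin, Ex 544/Em 590 nm | Schedule: 16-min room-temperature incubation before reading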
Numbers without * were called inactive.

SMILES	G6PDH CS	PMI activator	Diaph act CS	PMI act satM6P	Diaph inh CS
c1ccc(Nc2ccccn2)cc1	1	1	1	1	-2
O=C1NC2(CCCCC2)NN1c1ccccc1	7	0.9	0.8	1	20
COc1cc2c(=O)n(CCC(=O)NCC3CCCO3)c(=O)n(CC(=O)c3ccc(Cl)cc3)c2cc1OC (stereo not drawn)	5	1.1	0.8	1.1	16
CC(=O)Nc1ccccc1OCC(=O)c1cc(C)n(Cc2cccs2)c1C	-4	0.8	0.8	0.8	20
Cc1ccc(S(=O)(=O)N2CCOCC2)cc1NC(=O)COc1ncnc2ccccc12	18	1.1	1	1.1	-2
COc1ccc2oc(=O)c(/C(C)=N/Nc3nc(-c4cc(C)ccc4C)cs3)cc2c1	5	1.6	0.9	2.3*	14
CN(C)c1ccc(/C=N/n2c(-c3cccnc3)n[nH]c2=S)cc1	7	0.9	0.3	0.9	72*
O=C(c1ccccc1)c1c[nH]c(C(=O)NCCCn2ccnc2)c1	7	1	0.9	1	10
COc1ccccc1NC(=O)c1cc(C)nc2ccccc12	3	1	0.4	1.1	63*
O=C(CNc1cccc2ccccc12)N/N=C/c1ccc(C(=O)O)cc1	-14	0.9	0.8	0.7	16
O=[N+]([O-])C1=CC=C2C(=NC3(CCCCC3)N2O)C1=NCCc1ccccc1	15	0.4	0.4	0.4	63*
N#Cc1c(NCCO)nc(NCc2ccccc2)c2c1CCN(Cc1ccccc1)C2	38	0.4	0.4	0.4	59*
CCOC(=O)c1sc2nc(SCC(=O)N(CC)CC)n(CCCN3CCCC3=O)c(=O)c2c1C	-2	1.1	1	1.2	-3
CCc1ccc(N2C(=O)Cc3c2nc(N)c(C#N)c3N)cc1	-1	0.8	0.6	0.9	36
CC(C)N1C(=O)/C(=C\c2nc3ccccc3c(=O)[nH]2)c2ccccc21	-2	1.1	0.4	1	56*
Cc1ccc(-n2c(=S)[nH]c3sc4c(c3c2=O)CCC4)cc1	-7	1	0.5	0.9	53*
NC(=O)Cn1c(=O)n(C2CCCCC2)c(=O)c2c3c(sc21)CCCCC3	-6	0.8	0.8	0.9	16
CCOC(=O)c1[nH]c2ccccc2c1NC(=O)Nc1ccc(OC)cc1	2	0.9	0.9	0.9	14
CCN1C(=O)c2cccc3c(S(=O)(=O)Nc4ccccc4OC)ccc1c23	0	0.9	0.5	0.9	51*
Cc1ccc(NC(=O)CN2C(=O)S/C(=C/c3ccc(-c4cc(C(=O)O)ccc4C)o3)C2=O)cc1C	9	0.8	0.3	0.9	71*
CCn1c2ccccc2c2nc3cc(C(=O)O)ccc3nc21	16	0.9	0.4	0.7	60*
O=C(Cc1ccc(Cl)cc1)Oc1cccc2cccnc12	63*	0.7	0.6	0.6	42
CCOC(=O)COc1ccc2c(C#N)c3ccccn3c2c1	44	0.6	0.5	0.3	49
CC(C)(C)N=C1C([N+](=O)[O-])=CC=C2C1=NC1(CCCCC1)N2O	39	0.2	0.2	0.3	76*
CCN(CC)C(=O)Cn1cc(C(=O)C(=O)N2CCCc3ccccc32)c2ccccc21	7	0.9	0.9	1	8
SMILES	G6PDH CS	PMI activator	Diaph act CS	PMI act satM6P	Diaph inh CS
Cc1cc(Br)ccc1OCCn1ccnc1	3	1.1	0.9	1.1	9
Cc1ccc(-n2nnc3c(SCC(=O)NCc4ccco4)ncnc32)cc1	0	0.9	0.4	0.7	57*
Cc1cc(C)nc(SCc2ccc(F)cc2)n1	14	1	0.9	0.9	10
O=C(COC(=O)C(O)c1ccccc1)NC12CC3CC(CC(C3)C1)C2 (stereo not drawn)	-2	1	0.8	1	15
CSc1nc(O)c(/C=C2\C=Nc3ccccc32)[nH]1	9	1	0.8	1	21
Cc1ccc(C(=O)NC(=S)Nc2ccc(NC(=O)c3cccs3)cc2)cc1[N+](=O)[O-]	-15	0.8	0.8	0.9	18
